These results are taken from ChEMBL document CHEMBL1127531, “Selective type IV phosphodiesterase inhibitors as antiasthmatic agents. The syntheses and biological activities of 3-(cyclopentyloxy)-4-methoxybenzamides and analogues” (J Med Chem, 1994).

The IC50 is the point on the concentration scale where inhibition reaches its midpoint. Lower therefore signals greater potency.

The target in the first test is T1, Phosphodiesterase 4 (Homo sapiens, UniProt P27815+Q08499+Q07343+Q08493). The test is described as follows: Inhibition of solubilized eosinophil PDE IV. In kind it is protein assay, Cavia porcellus.
Conditions: not given
`COc1ccc(C(=O)Nc2ccccc2Cl)cc1OC1CCCC1`: the IC50 was 0.051 µM.
Same read-out and setting: in the case of `COc1ccc(C(=O)Nc2c(C)cccc2C)cc1OC1CCCC1` it was 0.065 µM; in that of `COc1ccc(C(=O)Nc2ccncc2Cl)cc1OC1CCCC1`, 0.002 µM.
On the same count and under the same terms, in the case of `COc1ccc(C(=O)Nc2c(Cl)c[n+]([O-])cc2Cl)cc1OC1CCCC1` it was 0.002 µM; in that of `COc1ccc(C(=O)Nc2c(Cl)cncc2Cl)cc1OC1CC2CCC1C2` (racemic), 0.0005 µM.

Another test relates to Cavia porcellus. Put plainly: In vivo bronchodilator effect on histamine-induced bronchospasm in anaesthetized guinea pigs at 100 ug intravenous dose.
Conditions: not given
In kind it is functional.
In turn, `COc1ccc(C(=O)Nc2ccccc2Cl)cc1OC1CCCC1` registered a Duration of 27 min and a Reduction of 43%.
The molecule `COc1ccc(C(=O)Nc2c(C)cccc2C)cc1OC1CCCC1` registered a Duration of 16 min and a Reduction of 24%.
On to `COc1ccc(C(=O)Nc2c(Cl)c[n+]([O-])cc2Cl)cc1OC1CCCC1`, for which the Duration is 39 min and the Reduction is on record as 54%.
On the same counts, the results for `COc1ccc(C(=O)Nc2c(Cl)cncc2Cl)cc1OC1CC2CCC1C2` (racemic) are 59 min and 80%.

The next test has as its target Phosphodiesterase 1 (Sus scrofa). Put plainly: Inhibitory potency against pig aortic PDE I.
Conditions: not given
`COc1ccc(C(=O)Nc2ccccc2Cl)cc1OC1CCCC1` registered an IC50 of more than 200 µM.
For the molecule `COc1ccc(C(=O)Nc2c(C)cccc2Cl)cc1OC1CCCC1`, the IC50 is more than 1000 µM.
On to `COc1ccc(C(=O)Nc2ccc(F)cc2)cc1OC1CCCC1`, for which the IC50 is more than 1000 µM.
Consider `COc1ccc(C(=O)Nc2ccccc2Br)cc1OC1CCCC1`, for which the IC50 is more than 1000 µM.
On the same count and under the same terms, in the case of `COc1ccc(C(=O)Nc2ccccc2O)cc1OC1CCCC1` it was more than 200 µM.
Still for that read-out and setting: next, `COC(=O)c1ccccc1NC(=O)c1ccc(OC)c(OC2CCCC2)c1`: more than 40 µM; `COc1ccc(C(=O)Nc2ccccc2C)cc1OC1CCCC1`: more than 1000 µM.
The same measure, in the same setting: in the case of `COc1ccc(C(=O)Nc2ccccc2C(F)(F)F)cc1OC1CCCC1` it was more than 1000 µM; in that of `COc1ccc(C(=O)Nc2cccc(Cl)c2Cl)cc1OC1CCCC1`, more than 200 µM; in that of `COc1ccc(C(=O)Nc2c(F)cccc2Cl)cc1OC1CCCC1`, more than 1000 µM.
As for `COc1ccc(C(=O)Nc2ccccc2C(=O)c2ccccc2)cc1OC1CCCC1`, the IC50 is more than 40 µM.
`COc1ccc(C(=O)Nc2ccc(Cl)cc2)cc1OC1CCCC1` had an IC50 of more than 1000 µM.
Take `COc1ccc(C(=O)Nc2ccccc2F)cc1OC1CCCC1`: the 50% inhibitory concentration (IC50) was more than 1000 µM.
On the same count and under the same terms, next, `COc1ccc(C(=O)Nc2ccc(C)cc2)cc1OC1CCCC1`: more than 200 µM.
`COc1ccc(C(=O)Nc2ccccc2SC)cc1OC1CCCC1` came in with an IC50 of more than 200 µM.
In the case of `COc1ccc(C(=O)Nc2cccc(Cl)c2)cc1OC1CCCC1`, the 50% inhibitory concentration (IC50) was more than 40 µM.

Another test is filed under the species Cavia porcellus. Put plainly: Inhibition of superoxide O2-generation from guinea pig peritoneal eosinophils. In kind it is functional.
Conditions: not given
Summed up:
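Guinea pig peritoneal eosinophils (10^6/well) were incubated for 45 min at 37 °C in HBSS with p-iodonitrotetrazolium violet (0.5 mg/mL). Superoxide was measured as SOD-inhibitable dye reduction: cells were pelleted and dissolved overnight at room temperature in DMSO/0.6 M HCl, and absorbance was read at 492 nm.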
Regarding `COc1ccc(C(=O)Nc2ccccc2Cl)cc1OC1CCCC1`, the IC50 came to 0.45 µM.
`COc1ccc(C(=O)Nc2c(C)cccc2C)cc1OC1CCCC1` had an IC50 of 0.17 µM.
Molecule `COc1ccc(C(=O)Nc2ccncc2Cl)cc1OC1CCCC1` registered a concentration for half-maximal inhibition (IC50) of 0.03 µM.
The same measure, in the same setting: in the case of `COc1ccc(C(=O)Nc2c(Cl)c[n+]([O-])cc2Cl)cc1OC1CCCC1` it was 0.3 µM.
Molecule `COc1ccc(C(=O)Nc2c(Cl)cncc2Cl)cc1OC1CC2CCC1C2` (racemic) yielded a half-inhibitory concentration (IC50) of 0.022 µM.

In the next test the target is T1, Phosphodiesterase 4. Put plainly: Inhibition of guinea pig PDE IV. In kind it is protein assay, Cavia porcellus. The note with it: target entry is the homologue from another species.
`COc1ccc(C(=O)Nc2ccccc2Cl)cc1OC1CCCC1` displayed an IC50 of 0.186 µM.
On the same count and under the same terms, in the case of `COc1ccc(C(=O)Nc2c(C)cccc2C)cc1OC1CCCC1` it was 0.106 µM; in that of `COc1ccc(C(=O)Nc2ccncc2Cl)cc1OC1CCCC1`, 0.016 µM.
For the molecule `COc1ccc(C(=O)Nc2c(Cl)c[n+]([O-])cc2Cl)cc1OC1CCCC1`, the IC50 turned out to be 0.0023 µM.
As for `COc1ccc(C(=O)Nc2c(Cl)cncc2Cl)cc1OC1CC2CCC1C2` (racemic), the half-inhibitory concentration (IC50) was determined as 0.0014 µM.

The target in another test is T2, Phosphodiesterase 4A (Sus scrofa, UniProt O77823).
T2 sequence (O77823 whole entry): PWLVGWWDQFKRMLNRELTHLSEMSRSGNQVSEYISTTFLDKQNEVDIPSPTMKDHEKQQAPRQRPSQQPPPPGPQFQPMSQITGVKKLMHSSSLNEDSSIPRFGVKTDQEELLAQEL
The test is described as follows: Inhibitory potency against pig aortic PDE IV.
Conditions: not given
Summed up:
(§1)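 Pig aortic PDE isozymes were separated by DEAE-trisacryl anion-exchange chromatography. PDE III was assayed in the presence of rolipram (10 µM) and PDE IV in the presence of siguazodan (10 µM) to exclude cross-contamination.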
Molecule `COc1ccc(C(=O)Oc2c(Cl)cccc2Cl)cc1OC1CCCC1` gave a half-maximal inhibitory concentration (IC50) of more than 1000 µM.
Still for that read-out and setting: next, `COc1ccc(C(=O)Nc2ccccc2Cl)cc1OC1CCCC1`: 0.19 µM.
In turn, `COc1ccc(C(=O)NCc2ccccc2Cl)cc1OC1CCCC1` yielded a half-maximal inhibitory concentration (IC50) of more than 1000 µM.
For the molecule `COc1ccc(C(=O)Nc2c(C)cccc2Cl)cc1OC1CCCC1`, half-maximal inhibition (IC50) required 0.1 µM.
On the same count and under the same terms, next, `COc1ccc(C(=O)Nc2c(C)cccc2C)cc1OC1CCCC1`: 0.1 µM; `COc1ccc(C(=O)Nc2ccncc2Cl)cc1OC1CCCC1`: 0.016 µM; `COc1ccc(C(=O)Nc2ncccc2C)cc1OC1CCCC1`: 3.1 µM.
The molecule `COc1ccc(C(=O)Nc2ccccn2)cc1OC1CCCC1` showed an IC50 of 1 µM.
Same read-out and setting: in the case of `COc1ccc(C(=O)Nc2ccccc2Cl)cc1OC(=O)c1ccccc1` it was more than 1000 µM.
The same measure, in the same setting: next, `COc1ccc(C(=O)Nc2ccc(F)cc2)cc1OC1CCCC1`: more than 1000 µM; `COc1ccc(C(=O)Nc2ccccc2Br)cc1OC1CCCC1`: 0.13 µM; `COc1ccc(C(=O)Nc2c(Cl)cncc2Cl)cc1OC1CCCCC1`: 0.05 µM.
With `COc1ccc(C(=O)Nc2ccncc2)cc1OC1CCCC1`, the concentration for half-maximal inhibition (IC50) worked out at 0.8 µM.
`COc1ccc(C(=O)Nc2c(F)c(F)nc(F)c2F)cc1OC1CCCC1` came in with a half-maximal inhibitory concentration (IC50) of 0.55 µM.
Same read-out and setting: next, `COc1ccc(C(=O)Nc2c(C)nsc2Br)cc1OC1CCCC1`: 0.5 µM; `COc1ccc(C(=O)Nc2c(F)cccc2F)cc1OC`: 0.9 µM; `COc1ccc(C(=O)Nc2nccs2)cc1OC1CCCC1`: 6.5 µM.
On the same count and under the same terms, next, `CCCOc1cc(C(=O)Nc2c(F)cccc2F)ccc1OC`: 1.6 µM; `COc1ccc(C(=O)Nc2c(Cl)c(F)nc(F)c2Cl)cc1OC1CCCC1`: 0.02 µM; `COc1ccc(C(=O)Nc2ccccc2O)cc1OC1CCCC1`: 1.3 µM.
Same read-out and setting: next, `COC(=O)c1ccccc1NC(=O)c1ccc(OC)c(OC2CCCC2)c1`: 3 µM; `COc1ccc(C(=O)Nc2ccccc2C)cc1OC1CCCC1`: 0.3 µM.
For the molecule `COc1ccc(C(=O)Nc2ccccc2C(F)(F)F)cc1OC1CCCC1`, it took 3.1 µM to reach half-maximal inhibition (IC50).
Same read-out and setting: in the case of `COc1ccc(C(=O)Nc2cccc(Cl)c2Cl)cc1OC1CCCC1` it was more than 200 µM.
The same measure, in the same setting: in the case of `COc1ccc(C(=O)Nc2c(F)cccc2Cl)cc1OC1CCCC1` it was 0.24 µM.
Molecule `COc1ccc(C(=O)Nc2ccccc2C(=O)c2ccccc2)cc1OC1CCCC1` returned an IC50 of 1.7 µM.
Same read-out and setting: in the case of `COc1ccc(C(=O)Nc2c(Cl)c[n+]([O-])cc2Cl)cc1OC1CCCC1` it was 0.002 µM; in that of `COc1ccc(C(=O)Nc2ccc(Cl)cc2)cc1OC1CCCC1`, more than 1000 µM; in that of `COc1ccc(C(=O)Nc2ccccc2F)cc1OC1CCCC1`, 10.7 µM.
`COc1ccc(C(=O)Nc2ccc(C)cc2)cc1OC1CCCC1` registered an IC50 of more than 200 µM.
Molecule `COc1ccc(C(=O)Nc2ccccc2SC)cc1OC1CCCC1` showed an IC50 of 1.2 µM.
`COc1ccc(C(=O)Nc2cccc(Cl)c2)cc1OC1CCCC1` came in with an IC50 of 1.3 µM.
Same read-out and setting: in the case of `COc1ccc(C(=O)Nc2c(Cl)cncc2Cl)cc1OC1CC2CCC1C2` (racemic) it was 0.001 µM.

System in the next test: not listed separately
The test is described as follows: Inhibitory potency against pig aortic PDE III. More on the design: species or system Sus scrofa.
Conditions: not given
A digest of the protocol:
as §1
Regarding `COc1ccc(C(=O)Nc2ccccc2Cl)cc1OC1CCCC1`, the half-inhibitory concentration (IC50) is more than 200 µM.
Regarding `COc1ccc(C(=O)Nc2c(C)cccc2Cl)cc1OC1CCCC1`, the half-inhibitory concentration (IC50) is more than 1000 µM.
Still for that read-out and setting: in the case of `COc1ccc(C(=O)Nc2c(C)cccc2C)cc1OC1CCCC1` it was more than 200 µM.
Same read-out and setting: next, `COc1ccc(C(=O)Nc2ccc(F)cc2)cc1OC1CCCC1`: more than 1000 µM.
Still for that read-out and setting: in the case of `COc1ccc(C(=O)Nc2ccccc2Br)cc1OC1CCCC1` it was more than 1000 µM.
As for `COc1ccc(C(=O)Nc2ccccc2O)cc1OC1CCCC1`, the IC50 is more than 200 µM.
On the same count and under the same terms, in the case of `COC(=O)c1ccccc1NC(=O)c1ccc(OC)c(OC2CCCC2)c1` it was more than 40 µM; in that of `COc1ccc(C(=O)Nc2ccccc2C)cc1OC1CCCC1`, more than 1000 µM; in that of `COc1ccc(C(=O)Nc2ccccc2C(F)(F)F)cc1OC1CCCC1`, more than 1000 µM.
On the same count and under the same terms, in the case of `COc1ccc(C(=O)Nc2cccc(Cl)c2Cl)cc1OC1CCCC1` it was more than 200 µM; in that of `COc1ccc(C(=O)Nc2c(F)cccc2Cl)cc1OC1CCCC1`, more than 1000 µM.
For `COc1ccc(C(=O)Nc2ccccc2C(=O)c2ccccc2)cc1OC1CCCC1`, the IC50 is more than 40 µM.
Molecule `COc1ccc(C(=O)Nc2ccc(Cl)cc2)cc1OC1CCCC1` registered a 50% inhibitory concentration (IC50) of more than 1000 µM.
On the same count and under the same terms, next, `COc1ccc(C(=O)Nc2ccccc2F)cc1OC1CCCC1`: more than 1000 µM; `COc1ccc(C(=O)Nc2ccc(C)cc2)cc1OC1CCCC1`: more than 200 µM.
On to `COc1ccc(C(=O)Nc2ccccc2SC)cc1OC1CCCC1`, for which the 50% inhibitory concentration (IC50) was more than 200 µM.
In turn, `COc1ccc(C(=O)Nc2cccc(Cl)c2)cc1OC1CCCC1` gave an IC50 of more than 40 µM.

A further test relates to Cavia porcellus. The test is described as follows: In vivo bronchodilator effect on histamine-induced bronchospasm in anaesthetized guinea pigs at 200 ug intravenous dose. In kind it is functional.
Conditions: not given
As for `COc1ccc(C(=O)Nc2ccncc2Cl)cc1OC1CCCC1`, the Duration is given as 15 min.

The subject of a further test is Cavia porcellus. The test is described as follows: In vivo bronchodilator effect on histamine-induced bronchospasm in anaesthetized guinea pigs at 50 ug intravenous dose. It is filed as functional.
Conditions: not given
Regarding `COc1ccc(C(=O)Nc2c(Cl)c[n+]([O-])cc2Cl)cc1OC1CCCC1`, the Duration came out at 18 min and the Reduction was determined as 45%.
The matching figures for `COc1ccc(C(=O)Nc2c(Cl)cncc2Cl)cc1OC1CC2CCC1C2` (racemic): 29 min and 35%.

A further test deals with Cavia porcellus. The test is described as follows: In vivo bronchodilator effect on histamine-induced bronchospasm in anaesthetized guinea pigs at 20 ug intravenous dose.
Conditions: not given
It is filed as functional.
The molecule `COc1ccc(C(=O)Nc2ccncc2Cl)cc1OC1CCCC1` registered a Reduction of 26%.
